The source made the active and inactive calls. No cut-off for these calls is given here.
Experiments:
Rattus norvegicus [1] = test: Antihypertensive activity against DOCA-salt induced hypertension in albino rat assessed as reduction in systolic blood pressure at 10 mg/kg, po after 360 mins by tail-cuff method; format: functional; conditions: Artery, 6 h
Method in brief: (§1)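 Rats given DOCA 20 mg/kg s.c. twice weekly in olive oil for 4 weeks, with 1% w/v NaCl as drinking water, reaching systolic 160–180 mm Hg. Rats were trained in restrainer and tail-cuff sessions. Compounds in 0.5% CMC were dosed at 10 mg/kg by oral feeding needle, with vehicle and nifedipine groups. BP was read before dosing and after, with the tail warmed at 37 °C for 2–5 min. Each compound was run three times in one week and readings averaged.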

Rattus norvegicus [2] = test: Antihypertensive activity against DOCA-salt induced hypertension in albino rat assessed as reduction in systolic blood pressure at 10 mg/kg, po after 900 mins by tail-cuff method; format: functional; conditions: Artery, 15 h; method in brief: as §1
Rattus norvegicus [3] = test: Antihypertensive activity against DOCA-salt induced hypertension in albino rat assessed as reduction in systolic blood pressure at 10 mg/kg, po after 30 mins by tail-cuff method; format: functional; conditions: Artery, 0.5 h; method in brief: as §1
Rattus norvegicus [4] = test: Antihypertensive activity against DOCA-salt induced hypertension in albino rat assessed as reduction in systolic blood pressure at 10 mg/kg, po after 60 mins by tail-cuff method; format: functional; conditions: Artery, 1 h; method in brief: as §1
Rattus norvegicus [5] = test: Antihypertensive activity against DOCA-salt induced hypertension in albino rat assessed as reduction in systolic blood pressure at 10 mg/kg, po after 180 mins by tail-cuff method; format: functional; conditions: Artery, 3 h; method in brief: as §1
Rattus norvegicus [6] = test: Antihypertensive activity against DOCA-salt induced hypertension in albino rat assessed as reduction in systolic blood pressure at 10 mg/kg, po after 720 mins by tail-cuff method; format: functional; conditions: Artery, 12 h; method in brief: as §1
Rattus norvegicus [7] = test: Antihypertensive activity against DOCA-salt induced hypertension in albino rat assessed as reduction in systolic blood pressure at 10 mg/kg, po after 120 mins by tail-cuff method; format: functional; conditions: Artery, 2 h; method in brief: as §1
Rattus norvegicus [8] = test: Antihypertensive activity against DOCA-salt induced hypertension in albino rat assessed as reduction in systolic blood pressure at 10 mg/kg, po after 15 mins by tail-cuff method; format: functional; conditions: Artery, 0.25 h; method in brief: as §1
Rattus norvegicus [9] = test: Antihypertensive activity against DOCA-salt induced hypertension in albino rat assessed as reduction in systolic blood pressure at 10 mg/kg, po after 600 mins by tail-cuff method; format: functional; conditions: Artery, 10 h; method in brief: as §1
Rattus norvegicus [10] = test: Antihypertensive activity against DOCA-salt induced hypertension in albino rat assessed as reduction in systolic blood pressure at 10 mg/kg, po after 300 mins by tail-cuff method; format: functional; conditions: Artery, 5 h; method in brief: as §1
Rattus norvegicus [11] = test: Antihypertensive activity against DOCA-salt induced hypertension in albino rat assessed as reduction in systolic blood pressure at 10 mg/kg, po up to 360 mins by tail-cuff method; format: functional, organism-based; parameters: dose 10 mg/kg; conditions: Artery; method in brief: as §1
Rattus norvegicus [12] = test: Antihypertensive activity against DOCA-salt induced hypertension in albino rat assessed as reduction in systolic blood pressure at 10 mg/kg, po after 240 mins by tail-cuff method; format: functional; conditions: Artery, 4 h; method in brief: as §1

Row | Structure (SMILES) | inhibition in vivo at 10 mg/kg (Rattus norvegicus [1]) | inhibition in vivo at 10 mg/kg (Rattus norvegicus [2]) | inhibition in vivo at 10 mg/kg (Rattus norvegicus [3]) | inhibition in vivo at 10 mg/kg (Rattus norvegicus [4]) | inhibition in vivo at 10 mg/kg (Rattus norvegicus [5]) | inhibition in vivo at 10 mg/kg (Rattus norvegicus [6]) | inhibition in vivo at 10 mg/kg (Rattus norvegicus [7]) | inhibition in vivo at 10 mg/kg (Rattus norvegicus [8]) | inhibition in vivo at 10 mg/kg (Rattus norvegicus [9]) | inhibition in vivo at 10 mg/kg (Rattus norvegicus [10]) | Activity (Rattus norvegicus [11]) | inhibition in vivo at 10 mg/kg (Rattus norvegicus [12])
1 | CC1=C(C(=O)Nc2ccc([N+](=O)[O-])cc2)C(c2cccc([N+](=O)[O-])c2)N=C(SCc2ccc(Cl)cc2)N1 (configuration not stated) | 33% | 12.3% | 3.1% | 6.7% | 14.9% | 15.5% | 12.4% | 2.1% | 26.2% | 24.1% | Active | 20%
2 | COc1ccc(C2N=C(SCc3cccc(Cl)c3)NC(C)=C2C(=O)Nc2ccc(Br)cc2)cc1 (configuration not stated) | 39.7% | 22.6% | 7.7% | 15.4% | 27.3% | 26.8% | 21.1% | 3.1% | 32.8% | 39% | Active | 33.8%
3 | COc1ccc(C2N=C(SCc3ccccc3)NC(C)=C2C(=O)Nc2ccc(F)cc2)cc1OC (configuration not stated) | 3.6% | 1% | 3.6% | 6.2% | 12.9% | 1.5% | 8.8% | 1.5% | 3.1% | 7.2% | Active | 11.8%
4 | COc1ccc(C2N=C(SCc3ccccc3Cl)NC(C)=C2C(=O)Nc2ccc(F)cc2)cc1OC (configuration not stated) | 39.2% | 21% | 6.2% | 11.8% | 25.3% | 23.2% | 17% | 2.6% | 30.3% | 35.9% | Active | 30.3%
5 | CC1=C(C(=O)Nc2ccc([N+](=O)[O-])cc2)C(c2cccc([N+](=O)[O-])c2)N=C(SCc2ccccc2Cl)N1 (configuration not stated) | 17.5% | 7.2% | 3.6% | 6.7% | 9.3% | 11.3% | 7.7% | 2.1% | 13.3% | 15.9% | Active | 12.8%
6 | COc1ccc(C2N=C(SCc3cccc(Cl)c3)NC(C)=C2C(=O)Nc2ccc(F)cc2)cc1OC (configuration not stated) | 20.1% | 13.3% | 5.2% | 8.2% | 13.4% | 15.5% | 10.8% | 2.1% | 17.4% | 16.4% | Active | 14.9%
7 | CC1=C(C(=O)Nc2ccc([N+](=O)[O-])cc2)C(c2ccc(Br)cc2)N=C(SCc2cccc(Cl)c2)N1 (configuration not stated) | 7.2% | 2.6% | 2.6% | 4.1% | 9.3% | 2.6% | 6.7% | 2.1% | 5.1% | 9.2% | Active | 11.8%
8 | COc1ccc(C2N=C(SCc3ccccc3)NC(C)=C2C(=O)Nc2ccc(Br)cc2)cc1 (configuration not stated) | 18.6% | 5.6% | 2.6% | 5.6% | 10.3% | 7.2% | 8.2% | 1% | 11.3% | 16.4% | Active | 13.3%
9 | CC1=C(C(=O)Nc2ccc([N+](=O)[O-])cc2)C(c2ccc(Br)cc2)N=C(SCc2ccccc2)N1 (configuration not stated) | 37.6% | 19.5% | 3.6% | 8.2% | 19.6% | 21.1% | 13.4% | 2.1% | 27.2% | 29.7% | Active | 27.7%
10 | CC1=C(C(=O)Nc2ccc(Br)cc2)C(c2ccc(Cl)cc2Cl)N=C(SCc2ccccc2Cl)N1 (configuration not stated) | 38.1% | 16.4% | 5.7% | 11.8% | 22.2% | 20.6% | 16% | 3.1% | 24.6% | 36.4% | Active | 28.7%
11 | CC1=C(C(=O)Nc2ccc([N+](=O)[O-])cc2)C(c2ccc(Br)cc2)N=C(SCc2ccc(Cl)cc2)N1 (configuration not stated) | 39.2% | 19% | 6.2% | 10.8% | 19.1% | 29.4% | 13.9% | 3.1% | 34.4% | 37.9% | Active | 29.7%
12 | CC1=C(C(=O)Nc2ccc(Br)cc2)C(c2ccc(Cl)cc2Cl)N=C(SCc2ccccc2)N1 (configuration not stated) | 24.2% | 8.2% | 3.6% | 6.7% | 13.4% | 11.3% | 10.3% | 1.5% | 17.4% | 22.1% | Active | 17.4%
13 | COc1ccc(C2N=C(SCc3ccc(Cl)cc3)NC(C)=C2C(=O)Nc2ccc(F)cc2)cc1OC (configuration not stated) | 37.1% | 20% | 5.7% | 10.3% | 20.1% | 22.2% | 15.5% | 3.1% | 26.7% | 31.3% | Active | 24.1%
14 | CC1=C(C(=O)Nc2ccc(F)cc2)C(c2ccc([N+](=O)[O-])cc2)N=C(SCc2ccccc2Cl)N1 (configuration not stated) | 21.6% | 11.3% | 3.1% | 6.2% | 12.4% | 13.9% | 8.8% | 1.5% | 17.4% | 18.5% | Active | 15.9%
15 | CC1=C(C(=O)Nc2ccc([N+](=O)[O-])cc2)C(c2ccc(Br)cc2)N=C(SCc2ccccc2Cl)N1 (configuration not stated) | 13.9% | 4.1% | 3.6% | 6.7% | 11.3% | 6.7% | 7.7% | 1.5% | 9.7% | 16.9% | Active | 15.4%
16 | COc1ccc(C2N=C(SCc3ccccc3Cl)NC(C)=C2C(=O)Nc2ccc(Br)cc2)cc1 (configuration not stated) | 20.6% | 7.2% | 4.6% | 6.7% | 11.3% | 10.8% | 8.2% | 3.1% | 13.3% | 17.9% | Active | 15.4%
